Data from ChEMBL document CHEMBL4513216, “Probing the Open Global Health Chemical Diversity Library for Multistage-Active Starting Points for Next-Generation Antimalarials” (ACS Infect Dis, 2020).

Assay: Toxicity liver stage against HepG2, at 10uM
Type: cell-based
Set-up: test concentration 10 uM, cell line HepG2-A16-CD81EGFP
Details: human, HepG2-A16-CD81EGFP cells; read-out: INHIBITION
Outline: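 Uninfected HepG2-A16-CD81EGFP cells, 3 × 10^3 per well, 1536-well, plated on prespotted compound at 10 μM final, parasite-free screening media added to match infected plates; puromycin 10 μM positive, DMSO 0.5% negative; run in parallel with 48 h PbLuc assay at 37 °C, 5% CO2; viability by CellTiter-Glo luminescence, normalized to controls.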

Row | SMILES | cytotoxicity at 10 µM
1 | CC(C)N1CCC(NC(=O)NCc2cccnc2)C1 (configuration not stated) | 7.67%
2 | CCC1CN(C(=O)c2[nH]nc(C)c2Br)CCO1 (configuration not stated) | -3.22%
3 | Cn1c(CN2CCOCC2)cc(=O)c(O)c1CN1CCOCC1 | -5.61%
4 | CC(C)OCCCNC(=O)CSc1nnc(OC(C)C)s1 | -5.89%
5 | CC(C)c1nnsc1CN1CCc2[nH]nc(-c3ccc(F)c(F)c3)c2C1 | 25.9%
6 | N#Cc1cc(C#N)c(SCC(=O)Nc2ccc(F)cc2)nc1N | -0.506%
7 | CN(Cc1cnn(C)c1)S(=O)(=O)N1CCCCC1 | -3.38%
8 | O=C1CO[C@@H]2CN(CC3CCOC3)C[C@H]2N1Cc1cccc(F)c1 (some centres not stated) | -73.5%
9 | Cc1cc2[nH]cc(C(=O)N3CCCCC3c3ccc(F)cc3)c(=O)n2n1 (configuration not stated) | 4.19%
10 | CCc1ncc2c(n1)CN(Cc1nc(-c3cccs3)no1)CC2 | -7.82%
11 | c1ccc(OCC2CC2)c(CNC2CCc3ncnn3C2)c1 (configuration not stated) | -6.72%
12 | CN(CCCc1cnn(C)c1)C(=O)C1CCN(C(=O)C2CCC2)CC1 | -11.6%
13 | CCCC1C=CCN1C(=O)c1cc(COc2ccc3c(c2)OCO3)[nH]n1 (configuration not stated) | 1.99%
14 | CN(C)c1ccc(CNC(=O)Nc2ccc(S(C)(=O)=O)nc2)cc1 | -2.48%
15 | COC(=O)CNC(=O)c1sccc1N(C)S(=O)(=O)c1ccc(Cl)cc1 | -15.4%
16 | CN1CCc2[nH]nc(C(=O)N3CCC4(CN(C)C(=O)O4)C3)c2C1 (configuration not stated) | -46.4%
17 | NC(CC1CCCCC1)c1ccccc1 (configuration not stated) | -4.8%
18 | Cc1cc(N2CCCC2c2cncc(N(C)C)n2)ncn1 (configuration not stated) | -15.2%
19 | CC(NCc1ccco1)c1nnc2n1CCCC2 (configuration not stated) | -2.34%
20 | O=C(CCSc1ccc2c(c1)OCCO2)NCC1CCS(=O)(=O)C1 (configuration not stated) | -4.01%
21 | O=C(Cn1cccnc1=O)NC(Cc1cccs1)c1ccccn1 (configuration not stated) | -2.03%
22 | CCc1ccccc1NC(=O)N1CCn2cnc(COC)c2C1 | -11.8%
23 | CC(C)c1n[nH]c(C2CN(C(=O)c3cnccn3)CCO2)n1 (configuration not stated) | 2.16%

Row | SMILES | cytotoxicity at 10 µM
24 | COc1ccc(C(=O)NC2COc3ccccc3C2)cc1OCC(=O)O (configuration not stated) | -2.18%
25 | CCc1nc(CN(C(C)=O)C2CCN(CCc3ccncc3)C2)no1 (configuration not stated) | -22.3%
26 | CCc1ncnc2c1CCN(Cc1ccccn1)CC2 | 1.39%
27 | CN(C)C(=O)N1CCC2(CCCN(c3ncccn3)C2)C1 (configuration not stated) | 4.82%
28 | CCc1nnc(CN(C)c2cc(C)nc3c(C)c(C)nn23)o1 | 0.126%
29 | O=C(CCc1ccccn1)NCC(O)c1ccc(Cl)cc1Cl (configuration not stated) | 8.54%
30 | O=C(c1ccco1)N1CCC2(CCC(=O)N2Cc2cccc(F)c2)CC1 | 2.84%
31 | Fc1ccc(-c2nc(CN3CCCC3Cn3cncn3)co2)cc1F (configuration not stated) | -5.58%
32 | CCC(=O)N1CCC2(CCN(Cc3cccc(F)c3)CC2)CC1 | -4.82%
33 | CC(C)CCN1CCNC(=O)C1CC(=O)NCCc1cc(O)ncn1 (configuration not stated) | -0.806%
34 | Cc1csc2nc3n(c(=O)c12)CCN(Cc1c[nH]cn1)CC3 | -18.8%
35 | Cn1cc(CN2CCC3(CCCN3Cc3cccnc3)CC2)cn1 | 2.43%
36 | CCc1ncc2c(n1)CN(c1nnc(C)c(C)c1C#N)CC2 | -134%
37 | CC(C(=O)Nc1cccc(C(F)(F)F)c1)N(C)CCN1CCOCC1 (configuration not stated) | 9.54%
38 | Cc1ccsc1C(=O)N1CCc2ncnc(NC(C)C)c2CC1 | -79.3%
39 | Cc1cnc(N2CCCC(c3ccccc3)C2)nc1-c1ccnn1C (configuration not stated) | -1.18%
40 | COc1ccccc1CC1CCCN1C(=O)c1cn[nH]c1C (configuration not stated) | 0.58%
41 | CC(C1CCN(Cc2ccc(N(C)C)nc2)CC1)N(C)C (configuration not stated) | -1.75%
42 | Cc1cc(C(=O)N2C[C@@H]3COC[C@]3(COCc3cccnc3)C2)no1 | -16.1%
43 | CCN(C(c1cccnc1)c1ccc(F)cc1F)S(C)(=O)=O (configuration not stated) | 10.8%
44 | CCOc1ccc(-n2nc(C)c(CC(C)=O)c2C)cc1C(N)=O | 7.09%
45 | Cn1cc(CN2CCC3(CCCN(C(=O)c4cnccn4)C3)C2)cn1 (configuration not stated) | -131%
46 | COCCc1noc(CN2CCCCC2Cn2cccn2)n1 (configuration not stated) | -1.3%

Row | SMILES | cytotoxicity at 10 µM
47 | Cc1ccc(S(=O)(=O)NC(=O)CCC2CCCO2)cc1 (configuration not stated) | -15.7%
48 | CN1CCN(Cc2cccnc2)C(=O)C12CCN(S(C)(=O)=O)CC2 | 0.611%
49 | CC(C)COC(C)C(=O)N1CCCCCC1 (configuration not stated) | 1.31%
50 | CC(CNC(=O)c1cccc(-n2cccn2)c1)Cn1ccnc1 (configuration not stated) | 0.335%
51 | CCNC(=O)Cc1c(C)nc2c(c1C)c(=O)[nH]n2C | 2.62%
52 | CC(C)(NC(=O)NCc1cccc(Br)c1)C(=O)O | 9.13%
53 | CCOc1ccc(C(C)Nc2ncnc3c2CCNC3)cc1OCC (configuration not stated) | -8.81%
54 | CCCn1nc(C)c2c1NC(=O)CC2c1ccc(CN2CCCC2)s1 (configuration not stated) | 0.355%
55 | CCNC(c1ccc(C)cc1)c1cccnc1 (configuration not stated) | 0.533%
56 | CCOc1ccccc1CNC1CCCN(Cc2noc(C)n2)C1 (configuration not stated) | -13.1%
57 | CN(Cc1ccccc1)C(=O)CN1CCCCC1Cn1cncn1 (configuration not stated) | 10.4%
58 | CN(Cc1nnc(C2CCC2)o1)C(C(N)=O)c1cccc(F)c1 (configuration not stated) | 16.7%
59 | Cc1cc(C(=O)CN2CCN(c3nccs3)CC2)c(C)n1C1CC1 | 10.6%
60 | CC(C)=CCN1CCN(Cc2cc(C)n[nH]2)CC1CCO (configuration not stated) | 1.96%
61 | COC1CCN(CC(=O)NCc2ccc(OCC(N)=O)cc2)CC1 | -0.094%
62 | CCCNC(=O)CN1CCC(NCc2c(C)nn(C)c2OC)CC1 | -5.32%
63 | Cc1cc(-c2nn(C)c(Cl)c2CN2CCOCC2CC(=O)O)no1 (configuration not stated) | -12.2%
64 | COCCOCCNS(=O)(=O)C1CS(=O)(=O)c2ccccc21 (configuration not stated) | -15.3%
65 | N#Cc1c(Cl)nsc1NCc1ccc(N2CCCC(C(N)=O)C2)cc1 (configuration not stated) | -9.65%
66 | C[C@@H]1CN(CC(C)(C)N2CCCCC2)CC[C@@]1(O)C1CC1 | -4.6%
67 | COCCCN1CCCCC12CC(=O)N(Cc1ccccn1)C2 (configuration not stated) | 1.95%
68 | COc1ccc(C2=Nn3c(CCCN)nnc3-c3ccccc3C2)cc1 | 3.07%
69 | Cc1cc2cc(NC(=O)Cn3ncc(N4CCCC4)cc3=O)ccc2o1 | -0.273%

Row | SMILES | cytotoxicity at 10 µM
70 | CC(O)CN(CC(=O)NC(=O)NCC(F)(F)F)c1ccccc1 (configuration not stated) | 1.15%
71 | CCc1ccc(S(=O)(=O)N2CCCC(c3ncc[nH]3)C2)s1 (configuration not stated) | 12.8%
72 | Cc1ccc(-c2ccnc(NC(C)c3ncc[nH]3)n2)c(C)n1 (configuration not stated) | 3.29%
73 | CC(=O)NCC(=O)N1CCCC1c1ccc(CN2CCOCC2)cn1 (configuration not stated) | -2.3%
74 | O=C(CN1C(=O)CCC1=O)N1CCC(S(=O)(=O)Cc2ccco2)CC1 | 3.79%
75 | CN(C)c1ncnc2c1CCN(Cc1nccs1)CC2 | 6.1%
76 | Oc1cc(CN2CCC(O)(Cn3ccnc3)CC2)nc2ccc(F)cc12 | -44.5%
77 | Cc1nc(CNCC2CN(C3CC3)CCO2)cs1 (configuration not stated) | -10.1%
78 | COc1ccc2c(c1)OC1(CCN(Cc3cccc(C)c3)CC1)CC2=O | 5.5%
79 | Cc1nc(CN2CCN(C(=O)COCc3ccccc3)CC2)no1 | -14.1%
80 | Cc1nc(N2CCN(S(C)(=O)=O)CC2)cc(-n2cnc(C)c2C)n1 | -5.83%
81 | CCc1nc(CNc2ccc(C(=O)N3CCSCC3)cc2C)no1 | -6.99%
82 | c1cc(NC2CC3(CCN(Cc4cc[nH]n4)C3)C2)ncn1 (configuration not stated) | -4.71%
83 | CN(CC(=O)Nc1ccncc1)C1CCCN(c2cccnn2)C1 (configuration not stated) | -3.44%
84 | Cc1nc(C2CCCN(C(=O)c3cc(-c4ccccc4)[nH]n3)C2)no1 (configuration not stated) | -7.99%
85 | Cc1ccc(NS(C)(=O)=O)c(C(=O)NCCC(=O)NC(C)C)c1 | -0.141%
86 | CC(C)(C)c1nnc(CN2CCCC(Cn3cncn3)C2)o1 (configuration not stated) | -6.31%
87 | CCn1cc(CNc2ccc(Br)c(OC)c2)cn1 | 5.42%
88 | CNc1nc(C(=O)N2CCCC(COc3ccc(F)cc3)C2)cs1 (configuration not stated) | 8.35%
89 | O=C(NCC(O)c1cccs1)c1sccc1OC(F)F (configuration not stated) | -2.45%
90 | Cc1noc([C@@]23CCO[C@@H]2CCN(C(=O)c2cc(C)on2)C3)n1 | 10.9%
91 | Cc1cnc2c(c1)N(C(=O)c1ccc(=O)n(C)c1)CCO2 | 0.965%
92 | CC(=O)N1CCN(Cc2coc(-c3cccc(F)c3)n2)CC1 | -3.78%

Row | SMILES | cytotoxicity at 10 µM
93 | CC(C(=O)Nc1ccc(N2CCCC2)nc1)n1cccn1 (configuration not stated) | -17.1%
94 | CCOC(=O)CNc1nc(COC)nc2c1cnn2C | 9%
95 | CCN(CC1CN(Cc2ncc[nH]2)CCO1)c1cccnn1 (configuration not stated) | 1.31%
96 | CC(C)(C)n1nnnc1CN(Cc1ccccc1)Cc1ccc(Cl)cc1 | 28.8%
97 | CN(C)S(=O)(=O)N1CCC2(CC1)CC(Oc1ccccn1)CO2 (configuration not stated) | -133%
98 | CC(NC(=O)c1ccc(Cl)cc1)c1nnc(SCC(N)=O)n1C (configuration not stated) | 6.27%
99 | COc1cncc(N2CCN(Cc3cccn3C)CC2)n1 | 6.09%
100 | CCCn1c(C)c(CC(=O)NC(C)CO)c2c1CC(C)(C)CC2=O (configuration not stated) | -10.5%
101 | Cc1cc(C)nc(Nc2cccc(C3CCCN(CCO)C3)n2)n1 (configuration not stated) | -12.9%
102 | CCN(CC)C(=O)c1ccc(-c2ccsc2)nc1C | -13.4%
103 | O=C(NCc1ccco1)[C@H]1CC[C@@H]2[C@@H](CCN2c2ncccn2)O1 | -69.6%
104 | Cc1c(Cl)cc(C(=O)NCCc2ncnn2C)cc1Cl | 6.07%
105 | Cc1cc(NCc2nnc3n2CCC3)n2nc(C)c(C)c2n1 | 1.16%
106 | N#CCc1ccc(OCC(=O)NS(=O)(=O)c2ccc(Cl)s2)cc1 | 6.41%
107 | CN(CCC(=O)N1CCc2sccc2C1)Cc1cnn(C)c1 | -18.6%
108 | Cc1ncc(C(=O)N2CCCC(C(=O)c3nccn3C)C2)c(O)n1 (configuration not stated) | -2.28%
109 | CN1CCC2(CCC1=O)CCN(C(=O)Cc1ccc(O)c(F)c1)CC2 | -8.99%
110 | Cc1nn(C)c(C)c1-c1cc(-c2cc(CC(=O)O)cs2)nc(N)c1C#N | 0.701%
111 | CN(C)C(=O)COC1COC2(CCN(CC3CC3)CC2)C1 (configuration not stated) | -108%
112 | CS(=O)(=O)NC[C@]12COC[C@H]1CN(Cc1ccc3c(c1)OCO3)C2 | -106%
